Results on six molecules are retold here after ChEMBL document CHEMBL2331332 (J Med Chem, 2013).

Each structure is given as a SMILES string. The source made the active and inactive calls. The rule behind the calls is not given here. Where only a bound is given, the exact number is not on record here.

Assay [1] concerns the target T1, Prostaglandin E synthase (Homo sapiens) (UniProt O14684).
T1 sequence (whole entry): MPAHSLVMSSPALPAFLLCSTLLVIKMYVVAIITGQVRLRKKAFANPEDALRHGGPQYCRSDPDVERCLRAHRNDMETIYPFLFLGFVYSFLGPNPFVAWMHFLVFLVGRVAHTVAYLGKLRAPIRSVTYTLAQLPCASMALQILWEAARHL
Description: Competitive inhibition of full-length microsomal PGES-1 (unknown origin) expressed in Escherichia coli Rosetta(DE3) using PGH2 as substrate incubated for 5 mins prior to substrate addition relative to control in presence of increased substrate concentration.

In assay [2] the target is T1, Prostaglandin E synthase (Homo sapiens). Description: Competitive inhibition of full-length microsomal PGES-1 (unknown origin) expressed in Escherichia coli Rosetta(DE3) using PGH2 as substrate incubated for 5 mins prior to substrate addition relative to control.
In assay [3] the target is T2, Polyunsaturated fatty acid 5-lipoxygenase (Homo sapiens) (UniProt P09917).
T2 sequence (whole entry): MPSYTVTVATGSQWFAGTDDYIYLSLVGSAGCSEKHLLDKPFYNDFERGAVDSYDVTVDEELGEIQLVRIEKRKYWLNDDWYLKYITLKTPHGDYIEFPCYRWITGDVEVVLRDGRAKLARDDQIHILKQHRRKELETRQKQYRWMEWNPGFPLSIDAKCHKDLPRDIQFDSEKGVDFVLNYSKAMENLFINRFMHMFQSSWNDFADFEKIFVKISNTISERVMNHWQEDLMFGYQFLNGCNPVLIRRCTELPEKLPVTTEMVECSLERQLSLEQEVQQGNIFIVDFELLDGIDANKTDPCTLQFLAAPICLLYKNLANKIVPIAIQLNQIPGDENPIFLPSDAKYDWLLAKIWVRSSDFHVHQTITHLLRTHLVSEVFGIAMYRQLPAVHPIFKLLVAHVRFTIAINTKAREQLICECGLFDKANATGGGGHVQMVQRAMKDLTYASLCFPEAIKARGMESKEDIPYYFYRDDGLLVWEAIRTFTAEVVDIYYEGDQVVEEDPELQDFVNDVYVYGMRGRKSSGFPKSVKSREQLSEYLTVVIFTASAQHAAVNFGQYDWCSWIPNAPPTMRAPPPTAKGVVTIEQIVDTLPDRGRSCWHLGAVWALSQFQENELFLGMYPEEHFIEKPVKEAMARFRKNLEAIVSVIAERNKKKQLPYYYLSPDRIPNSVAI
Description: Inhibition of 5-LOX-mediated LTB4 formation in human whole blood at 10 uM incubated for 20 mins prior to substrate addition measured after 0.5 hrs by EIA in presence of calcium ionophore A23187. The essentials:
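Human whole blood was stimulated with calcium ionophore A23187 (final 20 μg/mL) for 0.5 h at 37 °C to induce LTB4 formation. Compounds were tested at 10 μM.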

Assay [4] addresses T1, Prostaglandin E synthase (Homo sapiens). Description: Competitive inhibition of full-length microsomal PGES-1 (unknown origin) expressed in Escherichia coli Rosetta(DE3) using PGH2 as substrate preincubated for 15 mins relative to control in presence of higher glutathione disulfide concentration. The method in brief:
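This GSSG control repeated the cofactor competition setup, with added GSH replaced by GSSG at the same final mass-volume percentage. 2.5 mM GSH was always present, and PGH2 was 17 μM. Preincubation was 15 min at 4 °C. Zero inhibition was set from the GSH activity curve, and PGE2 was read by EIA. Mean ± SEM, n = 3.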

Assay [5] addresses T3, Prostaglandin E synthase (Homo sapiens, UniProt O14684).
T3 sequence (O14684 whole entry): T1 sequence (whole entry)
Description: Inhibition of PGES-1 in human whole blood assessed as LPS-induced PGE2 formation incubated for 15 mins prior to LPS addition measured after 24 hrs by EIA. The essentials:
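Fresh heparinized blood came from healthy volunteers free of NSAIDs for at least 14 days. It was preincubated 15 min at 37 °C with compound or DMSO vehicle. LPS (final 100 μg/mL) was then added for 24 h at 37 °C. Plasma was obtained by centrifugation at 4 °C, and PGE2 was read by EIA.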

Assay [6] addresses T3, Prostaglandin E synthase. Description: Inhibition of full-length microsomal PGES-1 (unknown origin) expressed in Escherichia coli Rosetta(DE3) using PGH2 as substrate assessed as inhibition of PGH2 conversion to PGE2 incubated 15 mins prior to substrate addition measured after 1 min by EIA. The essentials:
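Reactions used 2.5 mM cofactor and 17 μM PGH2 for 1 min at 4 °C, then were stopped, and PGE2 was quantified by EIA. IC50 came from dose-response curves. Mean ± SEM, n = 3.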

The target of assay [7] is T2, Polyunsaturated fatty acid 5-lipoxygenase (Homo sapiens). The assay is described as follows: Inhibition of 5-LOX (unknown origin) at 10 uM by human whole blood LTB4 assay.
Assay [8] relates to Prostaglandin G/H synthase 2 (COX-2). The assay is described as follows: Inhibition of COX-2 (unknown origin)-mediated TMPD oxidation using PGG2 as substrate at 100 uM incubated 15 mins prior to substrate addition measured after 36 secs by spectrophotometric analysis. Particulars: Homo sapiens.
The subject of assay [9] is Prostaglandin G/H synthase 1 (COX-1). The assay is described as follows: Inhibition of COX-1 (unknown origin)-mediated TMPD oxidation using PGG2 as substrate at 100 uM incubated 15 mins prior to substrate addition measured after 36 secs by spectrophotometric analysis. Particulars: Homo sapiens.
The target in assay [10] is T1, Prostaglandin E synthase (Homo sapiens). Description: Competitive inhibition of full-length microsomal PGES-1 (unknown origin) expressed in Escherichia coli Rosetta(DE3) using PGH2 as substrate preincubated for 15 mins relative to control in presence of 25 mM of cofactor GSH.
Assay [11] shares this target. The assay is described as follows: Competitive inhibition of full-length microsomal PGES-1 (unknown origin) expressed in Escherichia coli Rosetta(DE3) using PGH2 as substrate preincubated for 15 mins relative to control in presence of 2.5 mM of cofactor GSH.
Assay [12] has the same target. Description: Inhibition of full-length microsomal PGES-1 (unknown origin) expressed in Escherichia coli Rosetta(DE3) using PGH2 as substrate assessed as PGH2 conversion to PGE2 at 10 uM incubated 15 mins prior to substrate addition measured after 1 min by EIA.
For assay [13] the target is unchanged. Description: Inhibition of microsomal PGES-1 (unknown origin) expressed in Escherichia coli using PGH2 as substrate assessed as inhibition of PGE2 formation at 10 uM by reversed phase HPLC analysis.

For `COc1ccc(-c2nnc(SCC(=O)c3ccc4c(c3)Cc3ccccc3-4)nc2-c2ccc(OC)cc2)cc1`, the inhibition in assay [1] is 0%; in assay [2], greater than 60%; in assay [3] it was less than 1%; in assay [7], 20%; in [8], less than 1%; in [9], 2.1%. The inhibition is less than 15% in assay [10] and 80% in [11]. Further, the inhibition result in assay [4] is “Active”. Also, the IC50 came out at 300 nM in [5] and 4 nM in [6].

As for `CCOc1cc(/C=C2/C(=O)N(c3ccc(Cl)cc3)N=C2C)ccc1OCC(=O)O`, the inhibition in assay [12] was 10%.

Consider `CCOC(=O)C1=C(C)N=c2s/c(=C\c3ccc(-c4ccc(Cl)c(C(=O)O)c4)o3)c(=O)n2C1c1ccccc1Cl` (stereo unspecified), for which the inhibition in assay [1] was 0%; in [2] it was greater than 60%; in assay [3] it was less than 1%; in [7] it was less than 1%; in [8] it was 12.9%; in assay [9], less than 1%. Moreover, the inhibition in assay [10] was less than 15%; in assay [11], 80%. Also, in assay [4], the inhibition entry is “Active”. For the same molecule, the IC50 in [5] is 6500 nM; in assay [6], 2 nM.

As to `Cc1ccc2oc(-c3cccc(NC(=O)c4ccccc4[N+](=O)[O-])c3)nc2c1`, the inhibition in assay [13] was 50%.

Turning to `CC1=NN(c2ccc([N+](=O)[O-])cc2)C(=O)/C1=N\Nc1ccccc1C(=O)O`, the inhibition was less than 1% in assay [3], 10% in assay [7], 2.5% in [8] and 1% in assay [9]. The IC50 was 17000 nM in assay [5] and 10 nM in assay [6].

Consider `O=C(O)CN1C(=O)/C(=C2/C(=O)N(CC(=O)O)c3ccccc32)SC1=S`, for which the inhibition in assay [1] is 0%; in assay [2] it was greater than 60%; in assay [3], less than 1%; in assay [7], less than 1%; in assay [8], 14.7%; in assay [9] it was less than 1%. The inhibition in assay [10] is less than 15%; in assay [11], 80%. Moreover, in assay [4], the inhibition entry was “Active”. In addition, the half-maximal inhibitory concentration (IC50) was 3800 nM in assay [5] and 1.8 nM in [6].
